Data from ChEMBL document CHEMBL4346709, “Design and Optimization Leading to an Orally Active TTK Protein Kinase Inhibitor with Robust Single Agent Efficacy” (J Med Chem, 2019).

Columns and labels:
[1] = AUC in rat at 10 mg/kg, po; assay type: ADME, organism-based; conditions: in vivo
Method in brief: (§1)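 Rat oral PK at 10 mg/kg. Compound is given as a solution in CMCT (0.5% CMC/0.25% tween-80) or formulated in 5% TPGS, 10% captisol, 50 mM citrate buffer. Cmax and AUC are recorded.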

[2] = system: CAL-51; assay: Antiproliferative activity against human CAL51 cells assessed as reduction in cell viability after 3 days by CellTiter-Glo reagent-based luminescent assay; assay type: functional; conditions: CAL-51, 72 h
[3] = molecular target: T1, Dual specificity protein kinase TTK (Homo sapiens, UniProt P33981); assay: Inhibition of Kinase Tracer 236 binding to recombinant human full-length GST-tagged TTk expressed in baculovirus expression system measured after 1 hr by LanthaScreen Eu--kinase binding assay
T1 sequence (P33981 whole entry): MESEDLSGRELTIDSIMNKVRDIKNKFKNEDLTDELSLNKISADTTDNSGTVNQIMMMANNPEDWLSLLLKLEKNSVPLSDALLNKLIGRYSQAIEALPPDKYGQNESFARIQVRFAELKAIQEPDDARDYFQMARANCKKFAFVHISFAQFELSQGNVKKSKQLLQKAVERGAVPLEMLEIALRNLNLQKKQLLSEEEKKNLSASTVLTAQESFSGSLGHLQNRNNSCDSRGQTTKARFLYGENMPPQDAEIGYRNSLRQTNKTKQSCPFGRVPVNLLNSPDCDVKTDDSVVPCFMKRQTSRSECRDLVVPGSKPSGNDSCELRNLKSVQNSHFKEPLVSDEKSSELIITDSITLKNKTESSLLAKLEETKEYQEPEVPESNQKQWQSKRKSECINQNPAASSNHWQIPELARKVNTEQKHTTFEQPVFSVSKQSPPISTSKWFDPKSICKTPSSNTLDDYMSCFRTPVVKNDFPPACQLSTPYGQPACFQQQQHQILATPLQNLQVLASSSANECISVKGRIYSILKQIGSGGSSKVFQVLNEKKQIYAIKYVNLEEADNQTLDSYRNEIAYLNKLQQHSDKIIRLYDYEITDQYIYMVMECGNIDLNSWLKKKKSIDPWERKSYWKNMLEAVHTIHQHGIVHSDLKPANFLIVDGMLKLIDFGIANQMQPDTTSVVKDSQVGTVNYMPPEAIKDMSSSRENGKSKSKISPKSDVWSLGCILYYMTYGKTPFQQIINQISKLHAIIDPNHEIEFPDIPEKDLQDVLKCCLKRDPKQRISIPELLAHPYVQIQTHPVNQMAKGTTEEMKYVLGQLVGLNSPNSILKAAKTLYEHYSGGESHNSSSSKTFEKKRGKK

[4] = Cmax in CB17 SCID mouse at 30 mg/kg, po; assay type: ADME, organism-based; design: dose 30 mg/kg, route oral; conditions: in vivo
Method in brief: (§2)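 Oral PK in SCID mice at 30 mg/kg. Compound is formulated either in CMCT (0.5% CMC/0.25% tween-80) or in 5% TPGS, 10% captisol, 50 mM citrate buffer, depending on compound. Cmax and AUC are measured.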

[5] = Cmax in rat at 10 mg/kg, po; assay type: ADME, organism-based; design: dose 10 mg/kg, route oral; conditions: in vivo; method in brief: as §1
[6] = AUC in CB17 SCID mouse at 30 mg/kg, po; assay type: ADME, organism-based; conditions: in vivo; method in brief: as §2
[7] = molecular target: T1, Dual specificity protein kinase TTK; assay: Inhibition of TTK autophosphorylation in human CAL51 cells by radioimmuno-precipitation assay; assay type: cell-based
[8] = Metabolic stability in human liver S9 fraction assessed as parent compound remaining after 60 mins; assay type: ADME, subcellular; conditions: read-out: Stability
[9] = system: CAL-51; assay: Antitumor activity against human CAL51 cells xenografted in CB17 SCID mouse assessed as tumor growth inhibition at 5 mg/kg, iv q4d and measured twice per week up to 31 days by caliper method relative to control; assay type: functional; conditions: CAL-51, iv, 744 h, read-out: TGI
[10] = Toxicity in CB17 SCID mouse xenografted with human CAL51 cells assessed as body weight loss at 5 mg/kg, iv q4d and measured up to 31 days relative to control; assay type: organism-based; conditions: in vivo, 744 h
[11] = Oral bioavailability in rat at 5 mg/kg; conditions: in vivo

Compound	AUC [1] [µM·h]	IC50 [2] [nM]	IC50 [3] [nM]	other results
CN(C)C(=O)c1ccc(Nc2nc(O[C@H]3CC[C@@](C)(O)CC3)c3cc[nH]c3n2)c(OCC(F)(F)F)c1	16.1	15	–	–
COc1cc(C(=O)N(C)C)ccc1Nc1nc(OC2CCCCC2)c2cc[nH]c2n1	–	190	1.3	–
COc1cc(C(=O)N(C)C)ccc1Nc1nc(OC2CCOCC2)c2cc[nH]c2n1	–	198	1	–
CCOc1cc(C(=O)N(C)C)ccc1Nc1nc(O[C@H]2CC[C@@](C)(O)CC2)c2cc[nH]c2n1	–	26	–	–
COc1cc(C(=O)N(C)C)ccc1Nc1nc(O[C@H]2CC[C@](C)(O)CC2)c2cc[nH]c2n1	–	69	0.6	–
COc1cc(C(=O)N2CCOCC2)ccc1Nc1nc(O[C@H]2CCOC(C)(C)C2)c2cc[nH]c2n1	–	406	–	–
COc1cc(C(=O)N(C)C)ccc1Nc1nc(O[C@H]2CCOC(C)(C)C2)c2cc[nH]c2n1	30	131	1	–
COc1cc(N2CCN(C(=O)CO)CC2)ccc1Nc1nc(O[C@H]2CCOC(C)(C)C2)c2cc[nH]c2n1	9.5 to 9.52	37	1.3	Cmax [4]: 9.86 µM; Cmax [5]: 2.53 µM; AUC [6]: 17.6 µM·h; IC50 [7]: 16 nM; remaining at 1 h [8]: 79%
COc1cc(N2CCN(C3COC3)CC2)ccc1Nc1nc(O[C@H]2CCOC(C)(C)C2)c2cc[nH]c2n1	24	84	2.5	Cmax [4]: 11.8 µM; Cmax [5]: 4.43 µM; AUC [6]: 35.3 µM·h; IC50 [7]: 44 nM; remaining at 1 h [8]: 85%
COc1cc(N2CCC(C)(O)CC2)ccc1Nc1nc(O[C@H]2CCOC(C)(C)C2)c2cc[nH]c2n1	11	71	–	–
COc1cc(C(=O)N(C)C)ccc1Nc1nc(O[C@H]2CC[C@@](C)(O)CC2)c2cc[nH]c2n1	21.8	44	0.7	–
COc1cc(N2CCOCC2)ccc1Nc1nc(O[C@H]2CCOC(C)(C)C2)c2cc[nH]c2n1	14.7	53	–	–
CC(=O)O[C@@]12CO[C@@H]1C[C@H](O)[C@@]1(C)C(=O)[C@H](O)C3=C(C)[C@@H](OC(=O)[C@H](O)[C@@H](NC(=O)OC(C)(C)C)c4ccccc4)C[C@@](O)([C@@H](OC(=O)c4ccccc4)[C@H]21)C3(C)C [DOCETAXEL ANHYDROUS]	–	–	–	inhibition in vivo at 5 mg/kg [9]: 61%; Activity [10]: 20%
C[C@@H](Oc1cc(C(=O)N(C)C)ccc1Nc1nc(O[C@H]2CC[C@@](C)(O)CC2)c2cc[nH]c2n1)C(F)(F)F	30	24	–	–
COc1cc(C(=O)N(C)C)ccc1Nc1nc(OC2CCCC2)c2cc[nH]c2n1	–	497	1.3	–
COc1cc(C(=O)N(C)C)ccc1Nc1nc(OC2COC2)c2cc[nH]c2n1	–	1960	7.2	–
COc1cc(C(=O)N(C)C)ccc1Nc1nc(OC(C)C)c2cc[nH]c2n1	–	1260	3.2	–
CNC(=O)c1ccc(Nc2nc(OC3CCCC3)c3c(-c4ccc5nc(C)oc5c4)c[nH]c3n2)c(OC)c1	–	–	–	bioavailability [11]: 0.9%
